From ChEMBL document CHEMBL1926564, “Design, synthesis and biological activity of original pyrazolo-pyrido-diazepine, -pyrazine and -oxazine dione derivatives as novel dual Nox4/Nox1 inhibitors” (Bioorg Med Chem, 2011)

Experiments:
NADPH oxidase 1 = target: T1, NADPH oxidase 1 (Homo sapiens, UniProt Q9Y5S8); assay: Antagonist activity at human NOX1 expressed in CHO cell membrane coexpressing tetracylin repressor assessed as inhibition of ROS production after 20 mins by cell-free amplex red assay; format: functional
T1 sequence (Q9Y5S8 whole entry): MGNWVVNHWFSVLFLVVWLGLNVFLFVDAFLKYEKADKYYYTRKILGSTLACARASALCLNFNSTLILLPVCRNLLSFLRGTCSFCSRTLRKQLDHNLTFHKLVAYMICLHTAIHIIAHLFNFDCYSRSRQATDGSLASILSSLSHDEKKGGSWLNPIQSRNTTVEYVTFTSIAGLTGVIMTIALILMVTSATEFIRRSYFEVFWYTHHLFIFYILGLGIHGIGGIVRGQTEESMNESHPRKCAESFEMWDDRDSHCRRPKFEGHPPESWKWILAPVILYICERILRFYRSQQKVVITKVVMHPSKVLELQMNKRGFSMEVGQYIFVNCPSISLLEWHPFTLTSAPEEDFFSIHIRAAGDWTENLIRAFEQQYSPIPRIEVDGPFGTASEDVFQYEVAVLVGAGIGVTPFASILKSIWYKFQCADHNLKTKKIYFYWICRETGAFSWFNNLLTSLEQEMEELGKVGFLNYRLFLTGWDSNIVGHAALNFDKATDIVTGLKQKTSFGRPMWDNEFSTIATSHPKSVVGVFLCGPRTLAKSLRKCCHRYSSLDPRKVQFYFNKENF
Method in brief: (§1)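 Membranes from tetracycline-induced (24 h) Nox-expressing cells or human PMN (Nox2), sucrose-gradient purified; or xanthine oxidase. Incubated in PBS with Amplex Red, HRP and cofactors; NADPH (Nox) or xanthine starts ROS. Compound 1 nM–100 µM, 20 min at 37 °C, plate-reader. Background without membranes or agonist. Ki by Cheng-Prusoff; mean of ≥3 experiments in triplicate.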

NADPH oxidase 2 = target: T2, NADPH oxidase 2 (Homo sapiens, UniProt P04839); assay: Antagonist activity at human NOX2 in human polymorphonuclear cell membrane assessed as inhibition of ROS production after 20 mins by cell-free amplex red assay; format: functional; method in brief: as §1
T2 sequence (P04839 whole entry): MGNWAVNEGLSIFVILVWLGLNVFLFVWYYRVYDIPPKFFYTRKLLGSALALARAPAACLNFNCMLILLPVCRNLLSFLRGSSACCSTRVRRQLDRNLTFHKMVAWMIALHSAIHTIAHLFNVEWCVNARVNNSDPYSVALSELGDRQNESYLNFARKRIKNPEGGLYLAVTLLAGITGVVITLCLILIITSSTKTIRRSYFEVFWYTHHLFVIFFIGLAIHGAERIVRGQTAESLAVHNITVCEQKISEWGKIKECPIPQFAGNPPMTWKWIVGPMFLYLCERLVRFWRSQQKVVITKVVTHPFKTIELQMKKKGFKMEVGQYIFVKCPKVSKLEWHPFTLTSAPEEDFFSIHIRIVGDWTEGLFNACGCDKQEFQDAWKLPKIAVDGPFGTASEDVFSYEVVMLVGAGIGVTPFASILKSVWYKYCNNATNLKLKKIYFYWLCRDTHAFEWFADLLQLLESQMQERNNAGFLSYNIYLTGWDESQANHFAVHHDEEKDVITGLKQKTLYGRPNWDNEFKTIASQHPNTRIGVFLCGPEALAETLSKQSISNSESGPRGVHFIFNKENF

NADPH oxidase 4 = target: T3, NADPH oxidase 4 (Homo sapiens, UniProt Q9NPH5); assay: Antagonist activity at human NOX4 expressed in CHO cell membrane coexpressing tetracylin repressor assessed as inhibition of ROS production after 20 mins by cell-free amplex red assay; format: functional; conditions: in the assay text read “HEK293 cell membrane” for “CHO cell membrane”; method in brief: as §1
T3 sequence (Q9NPH5 whole entry): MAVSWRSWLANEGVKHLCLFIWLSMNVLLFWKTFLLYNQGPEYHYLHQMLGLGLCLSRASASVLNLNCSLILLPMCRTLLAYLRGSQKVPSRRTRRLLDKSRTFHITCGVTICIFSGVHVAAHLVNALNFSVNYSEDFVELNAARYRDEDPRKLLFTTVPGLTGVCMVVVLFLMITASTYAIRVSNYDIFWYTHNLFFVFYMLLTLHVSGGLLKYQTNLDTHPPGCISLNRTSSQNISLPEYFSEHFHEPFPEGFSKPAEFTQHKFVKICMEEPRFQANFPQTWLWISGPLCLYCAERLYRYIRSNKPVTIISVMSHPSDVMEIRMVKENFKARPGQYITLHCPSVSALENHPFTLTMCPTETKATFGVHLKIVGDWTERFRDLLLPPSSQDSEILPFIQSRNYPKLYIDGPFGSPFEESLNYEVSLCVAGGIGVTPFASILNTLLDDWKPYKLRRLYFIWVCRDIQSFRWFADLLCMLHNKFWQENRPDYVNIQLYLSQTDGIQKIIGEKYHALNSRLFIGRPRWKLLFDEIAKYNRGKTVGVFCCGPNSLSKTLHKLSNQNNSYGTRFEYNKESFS

NADPH oxidase 5 = target: T4, NADPH oxidase 5 (Homo sapiens, UniProt Q96PH1); assay: Antagonist activity at human NOX5 assessed as inhibition of ROS production after 20 mins by cell-free amplex red assay; format: functional; method in brief: as §1
T4 sequence (Q96PH1 whole entry): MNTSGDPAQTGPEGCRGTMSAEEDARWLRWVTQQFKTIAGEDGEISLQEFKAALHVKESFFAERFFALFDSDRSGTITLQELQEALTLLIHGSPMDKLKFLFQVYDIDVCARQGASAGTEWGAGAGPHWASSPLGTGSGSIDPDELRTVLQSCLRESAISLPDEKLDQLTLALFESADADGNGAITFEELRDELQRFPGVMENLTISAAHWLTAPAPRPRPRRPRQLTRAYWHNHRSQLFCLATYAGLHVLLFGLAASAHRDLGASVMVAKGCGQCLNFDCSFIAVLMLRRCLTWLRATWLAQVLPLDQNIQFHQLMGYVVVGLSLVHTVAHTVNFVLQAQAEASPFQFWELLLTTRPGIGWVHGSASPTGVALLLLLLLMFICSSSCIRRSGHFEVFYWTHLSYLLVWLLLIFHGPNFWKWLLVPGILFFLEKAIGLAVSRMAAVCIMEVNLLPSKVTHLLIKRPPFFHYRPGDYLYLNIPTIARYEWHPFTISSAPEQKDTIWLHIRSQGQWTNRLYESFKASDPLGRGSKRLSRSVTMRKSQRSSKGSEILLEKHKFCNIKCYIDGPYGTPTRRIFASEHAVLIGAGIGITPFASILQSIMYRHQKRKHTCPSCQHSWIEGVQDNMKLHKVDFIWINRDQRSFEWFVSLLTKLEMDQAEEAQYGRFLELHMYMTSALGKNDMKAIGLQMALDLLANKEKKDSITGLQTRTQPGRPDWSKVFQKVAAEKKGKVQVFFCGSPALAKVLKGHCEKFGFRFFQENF

Homo sapiens = species on record: Homo sapiens; assay: Selectivity ratio of Ki for human NOX2 to Ki for human NOX4
Method in brief: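 Ratio of Ki values from the Amplex Red membrane ROS assay (PMN membranes for Nox2, Nox4-overexpressing membranes), NADPH-triggered, 1 nM–100 µM, 20 min at 37 °C; Ki via Cheng-Prusoff.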

[1] = Clearance in human liver microsomes assessed per mg of protein at 0.5 uM; format: ADME, Microsome; conditions: read-out: CLH
Method in brief: (§2)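 Pooled rat (male Sprague Dawley) or human (mixed-sex) liver microsomes at 0.5 mg/mL final, 0.1 M phosphate pH 7.4, compound 0.5 µM final, 0.25% DMSO, 37 °C; 1 mM NADPH starts reaction. Sampled 0–45 min, methanol quench with internal standard, LC/MS-MS; intrinsic clearance from compound loss.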

[2] = Clearance in Sprague-Dawley rat liver microsomes assessed per mg of protein at 0.5 uM; format: ADME, Microsome; conditions: read-out: CLH; method in brief: as §2
[3] = Apparent permeability across human Caco2 cells at 10 uM after 2 hrs; format: ADME, cell-based; conditions: Caco-2
Method in brief: (§3)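 Caco-2 monolayers grown 20 days, TEER >800 ohm·cm². Compound 10 µM final in HBSS pH 6.5 (1% DMSO), dosed apical (A→B) or basolateral (B→A), 2 h at 37 °C; both compartments sampled, LC–MS/MS cassette analysis with 5-point calibration.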

[4] = Efflux ratio of apparent permeability across human Caco2 cells at 10 uM after 2 hrs; format: ADME, cell-based; conditions: Caco-2; method in brief: as §3
[5] = Lipophilicity, log D of the compound at pH 7.4; format: physicochemical; conditions: buffer
[6] = Fraction unbound in rat plasma containing 50% plasma protein; format: ADME, cell-free
Method in brief: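 Rat plasma protein binding in 50% plasma; fraction unbound reported.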

| Structure (SMILES) | Ki (NADPH oxidase 1) [nM] | Ki (NADPH oxidase 2) [nM] | Ki (NADPH oxidase 4) [nM] | Ki (NADPH oxidase 5) [nM] | Ratio Ki (Homo sapiens) | microsomal CLint at 0.5 µM [1] [µL/min/mg] | microsomal CLint at 0.5 µM [2] [µL/min/mg] | Papp at 2 h, 10 µM [3] [×10⁻⁶ cm/s] | efflux ratio at 2 h, 10 µM [4] | logD [5] | fraction unbound [6] |
| --- | --- | --- | --- | --- | --- | --- | --- | --- | --- | --- | --- |
| CC(C)(C)OC(=O)N1CCCn2c(c3c(=O)n(-c4ccccc4Cl)[nH]c3cc2=O)C1 | 148 | 1280 | 103 | 590 | – | – | – | – | – | – | – |
| O=c1c2c3n(c(=O)cc2[nH]n1-c1ccccc1Cl)CCN(Cc1ccccc1)C3 | 398 | 2020 | 142 | 1420 | – | – | – | – | – | – | – |
| COc1ccccc1CN1CCCn2c(c3c(=O)n(-c4ccccc4Cl)[nH]c3cc2=O)C1 | 133 | 1760 | 111 | 740 | – | – | – | – | – | – | – |
| O=c1c2c3n(c(=O)cc2[nH]n1-c1ccccc1Cl)CCCNC3 | 119 | 365 | 87 | 360 | 4.2 | – | – | – | – | – | – |
| Cl.O=c1c2c3n(c(=O)cc2[nH]n1-c1ccccc1Cl)CCCN(Cc1cccnc1)C3 | 208 | 1370 | 94 | 1150 | – | 21 | 31.1 | 1 | 18.7 | 0.92 | 0.029 |
| O=c1c2c3n(c(=O)cc2[nH]n1-c1ccccc1Cl)CCCN(Cc1ccoc1)C3 | 200 | 1020 | 111 | 955 | – | – | – | – | – | – | – |
| O=c1c2c3n(c(=O)cc2[nH]n1-c1ccccc1Cl)CCCN(Cc1cccc(Cl)c1)C3 | 104 | 1150 | 101 | 475 | – | 81.4 | 153 | – | – | 2.76 | – |
| COc1cccc(CN2CCCn3c(c4c(=O)n(-c5ccccc5Cl)[nH]c4cc3=O)C2)c1.Cl | 113 | 1200 | 112 | 730 | – | 35 | 60.1 | 22.3 | 1.91 | 1.99 | 0.901 |
| COc1ccccc1-n1[nH]c2cc(=O)n3c(c2c1=O)CN(Cc1ccccn1)CCC3.Cl | 217 | 510 | 93 | 610 | – | 15.7 | 32.1 | 1.4 | 16.8 | 0.33 | 0.069 |
| O=c1c2c3n(c(=O)cc2[nH]n1-c1ccccc1Cl)CCCN(Cc1ccc(Cl)cc1)C3 | 95 | 1260 | 103 | 585 | – | 77.3 | 152 | – | – | 2.76 | – |
| O=c1c2c3n(c(=O)cc2[nH]n1-c1ccccc1Cl)CCCN(Cc1ccccc1Cl)C3 | 87 | 1160 | 76 | 615 | – | 87.1 | 164 | – | – | 2.76 | – |
| COc1ccc(CN2CCCn3c(c4c(=O)n(-c5ccccc5Cl)[nH]c4cc3=O)C2)cc1 | 184 | 780 | 116 | 690 | – | – | – | – | – | – | – |
| COc1cccc(CN2CCCn3c(c4c(=O)n(-c5ccccc5OC)[nH]c4cc3=O)C2)c1 | 212 | 820 | 131 | 690 | – | – | – | – | – | – | – |
| COc1ccccc1-n1[nH]c2cc(=O)n3c(c2c1=O)CN(Cc1ccccc1)CCC3 | 218 | 645 | 144 | 670 | – | – | – | – | – | – | – |
| O=c1c2c3n(c(=O)cc2[nH]n1-c1ccccc1Cl)CCOC3 | 173 | 433 | 156 | 490 | – | – | – | – | – | – | – |
